High-throughput results (PubChem)
Rows were chosen to be rich in hits. Some 3.9% of all compounds tested hit in one or more screens of this group.
TAAR1 antagonist: human TAAR1 antagonism. CHO RD-HGA16 TAAR1, Fluo-8 calcium fluorescence, antagonist. inhibition, % at 3 µM. 1.5% of 360,000 active. Q96RJ0;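 active means inhibition above a per-plate cutoff, the mean inhibition of test compounds on that plate plus 3 SD, cut at about 49% in these data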;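 further: 0% = DMSO plus EC80 beta-PEA response and 100% = DMSO alone without agonist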
Target sequence (Q96RJ0 whole entry, looked up): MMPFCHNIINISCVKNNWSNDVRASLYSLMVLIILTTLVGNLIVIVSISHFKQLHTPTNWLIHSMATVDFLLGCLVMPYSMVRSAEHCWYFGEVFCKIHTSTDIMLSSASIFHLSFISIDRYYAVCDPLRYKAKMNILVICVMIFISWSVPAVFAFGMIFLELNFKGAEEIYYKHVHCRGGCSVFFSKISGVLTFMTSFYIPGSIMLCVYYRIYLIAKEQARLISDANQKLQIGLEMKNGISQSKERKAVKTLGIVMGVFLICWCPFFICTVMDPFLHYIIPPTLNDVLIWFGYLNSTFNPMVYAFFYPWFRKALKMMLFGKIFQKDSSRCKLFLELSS
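System: RD-HGA16 CHO cells with stable hTAAR1 and Gα16 | Probe or stimulus: EC80 β-phenethylamine stimulus | Dosing: 3 µM, single point | Times: Dye loading 75 min at 37 °C, then 30 min room temperature | Measured by: Fluo-8 calcium-sensitive fluorescence | Read-out basis: % inhibition of agonist calcium response | Replicates: n of 1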
m5-HT2A agonist: activates the mouse 5-HT2A serotonin receptor | P35363 | CHO-K1 mHTR2A beta-arrestin complementation, luminescence; percent of 30 µM serotonin response | activation, % at 7.6 µM | 0.66% of 360,000 active;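 active means activation above a run cutoff, the mean activation of all tested compounds plus 3 SD, cut at about 14% in these data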;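 further: 0% = plate median of compound wells and 100% = 30 µM serotonin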
CHRM1 agonist: agonists of human M1 muscarinic receptor. activation, % at 3 µM. AID 588814. CHO-K1 hM1, Fluo-8 calcium fluorescence, agonist mode; 0% DMSO, 100% acetylcholine EC100. 0.33% of 360,000 active. P11229;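 active means activation above the run's mean compound activation plus 3 SD, cut at about 16% in these data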;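 further: peak over basal fluorescence ratio within a 140 s kinetic read after compound addition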
M1 antag: human CHRM1 antagonism. inhibition, % at 3 µM. 1.3% of 360,000 active. P11229. CHO-K1 hM1, Fluo-8 calcium fluorescence, ACh EC80 antagonist. AID 588852;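 active means percent inhibition above its own plate's cutoff, namely the mean of that plate's compound wells plus 3 SD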;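 further: peak over basal fluorescence ratio during 140 s after agonist addition; 0% = ACh EC80 plus DMSO and 100% = DMSO alone without agonist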
TAAR1 agonist: human TAAR1 agonism; 0.99% of 360,000 active; AID 624467; activation, % at 3 µM; CHO RD-HGA16 TAAR1, Fluo-8 calcium fluorescence; vehicle wells 0%, saturating PEA agonist 100%; Q96RJ0;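 active means activation above the mean activation of all test compounds in the run plus 3 SD, cut at about 38% in these data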
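Test system: RD-HGA16 (CHO) cells co-expressing Gα16 and hTAAR1; dosing: one-point dosing at 3 µM (nominal); timing: 17-24 h seeding, 75 min 37 °C dye, 30 min RT; signal: kinetic Fluo-8 calcium fluorescence; read-out basis: % activation relative to PEA EC100 response; controls: DMSO and PEA EC100; replicates: n 1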
M1 PAM: potentiates human M1 receptor response to acetylcholine. CHO-K1 hM1, Fluo-8 calcium fluorescence, ACh EC20; 0% = ACh EC20, 100% = maximal ACh. AID 588819. P11229. activation, % at 3 µM. 0.088% of 360,000 active; in the data active means activation above about 19%, passing the limit was not always enough
* = called active by the depositor; nt = not tested or not shown.

SMILES	TAAR1 antagonist	m5-HT2A agonist	CHRM1 agonist	M1 antag	TAAR1 agonist	M1 PAM
O=c1c2ccccc2nc(/C=C/c2cc(Br)ccc2O)n1CCO	37	4	4	4	16	-3
CC12CCC(C/C1=N/OC(=O)c1cccc([N+](=O)[O-])c1)C2(C)C (stereo not drawn)	-9	-2	-3	2	40*	2
CC(=O)c1ccc(NC(=O)Nc2ccc(Cl)cc2)cc1	0	-7	1	29	42*	-18
CN(CC1CCCN(CCc2ccc(Cl)cc2)C1)C(=O)C(=O)c1ccco1 (stereo not drawn)	-11	-8	-5	44*	0	-19
CCOC(=O)N1CCC(NCCNC(=O)c2ccc(F)c(F)c2)CC1	-17	-4	64*	74*	1	-31
COc1ccc(C2CC3(CC(C)(C)NC(SC)=N3)Oc3cc(O)cc(C)c32)cc1 (stereo not drawn)	5	-1	13	9	51*	-14
N#CC1=C(N)NC(SCc2ccc(Cl)cc2)=C(C#N)C12CCCCC2	62*	0	1	10	22	0
COc1cccc(NC(=O)c2cc(-c3ccc(OC)cc3OC)nc3ccccc23)c1	53*	-6	-5	20	10	-10
O=C1C=C(NCc2ccc3c(c2)OCO3)CC(c2ccccc2)C1 (stereo not drawn)	6	nt	nt	nt	3	nt
CC(C)CNC(=O)c1oc2ccccc2c1COc1ccccc1	15	-3	-10	-5	39*	4
O=C(Nc1ccc(F)cc1)C(NC1CCCCC1)c1ccccc1 (stereo not drawn)	-31	-1	-8	60*	-2	-26
Cc1ccc(NC(=O)[C@@H](Cc2ccccc2)NC(=O)[C@H]2O[C@@H](n3ccc(=O)[nH]c3=O)[C@H](O)[C@@H]2O)cc1C	-17	nt	nt	nt	0	nt
Cc1nc2scc(C)n2c(=O)c1S(=O)(=O)NCc1ccccc1Cl	0	3	-5	29	4	-5
COc1cc2c(cc1OC)C(C)N(CC(=O)Nc1ccc(S(=O)(=O)N3CCCC3)cc1)CC2 (stereo not drawn)	0	4	-3	58*	2	-25
COc1ccc(C(=O)C2CCCN(C/C=C/c3ccccc3OC)C2)c(OC)c1 (stereo not drawn)	-8	6	-10	51*	1	-28
CC(=O)OCC(=O)C1(O)CCC2C3CCC4=CC(=O)C=CC4(C)C3(F)C(O)CC21C (stereo not drawn)	4	-3	-2	-8	4	4
COC(=O)CC1=C(C(=O)OC)[C@@H](c2ccccc2[N+](=O)[O-])C(C#N)=C(N)O1	12	4	-3	-19	0	20
COc1cccc(-c2nn(C)c3sc(C(=O)N4CCN(c5ccccn5)CC4)cc23)c1	nt	-2	-1	22*	nt	-14
O=c1ccc2ccc(OCc3nnc(-c4ccccc4Br)o3)cc2o1	12	-6	-1	2	23	1
O=C(CCCCC(=O)NN=Cc1ccccc1O)NN=Cc1ccccc1O	54*	1	-2	-9	44*	5
OC[C@@H]1CN(Cc2ccc3c(c2)OCO3)C[C@H](n2cnc3c(N4CCCC4)ncnc32)O1	-16	0	0	-4	2	1
COc1ccc(C(=O)COC(=O)c2cc(S(=O)(=O)N3CCCCC3)ccc2N2CCOCC2)c(OC)c1	-12	0	-2	10	-1	-1
O=C(CCC1CCCN(Cc2ccc3c(c2)CCO3)C1)NCc1ccc(F)c(F)c1 (stereo not drawn)	4	-5	-12	33*	6	-30
CN(C)c1nc(N(C)C)nc(N2CCCCC2)n1	7	7	-5	22*	14	-1
CCOc1cccc(-c2c(C(=O)N/N=C/c3ccc(C)o3)nnn2-c2nonc2N)c1	24	3	4	-1	62*	2
SMILES	TAAR1 antagonist	m5-HT2A agonist	CHRM1 agonist	M1 antag	TAAR1 agonist	M1 PAM
CC1CCN(CC(=O)N2CCN(c3ccccc3)CC2)CC1	10	-1	-8	-1	0	-7
CCOC(=O)COc1ccc(S(=O)(=O)NCc2ccncc2)cc1	-1	2	3	19*	6	-11
C#CC(=O)CC1(CN(Cc2ccccc2)C(=O)OC(C)(C)C)CCCCC1	2	2	-14	34*	1	-33
O=C(COC(=O)c1ccc(O)cc1)Nc1ccccc1[N+](=O)[O-]	16	3	-1	15	10	-3
N#CC1=C(N)SC(N)=C(C#N)C1CCc1ccccc1	37	7	12	9	30	4
Cc1ccc(C(=O)NCC(c2ccco2)N2CCc3ccccc3C2)cc1C (stereo not drawn)	-28	-7	-6	2	12	-3
COc1ccc(CCNc2ccc(N3C(=O)CC(C)C3=O)cc2[N+](=O)[O-])cc1OC (stereo not drawn)	50*	8	7	8	11	-15
COc1cc(-c2cc(C(=O)N3CCCCCC3)c3ccccc3n2)cc(OC)c1OC	24	0	1	-10	8	2
COc1ccc(C(CNC(=O)CN2C(=O)NC3(CCCC3)C2=O)N(C)C)cc1 (stereo not drawn)	-3	1	-6	2	0	1
Cc1ccc([N+](=O)[O-])cc1NC(=O)C(Sc1ccccc1)c1ccccc1 (stereo not drawn)	52*	-6	-9	20	2	-19
CC(=O)N/C(=C\c1ccccc1)C(=O)OC/C=C/c1ccccc1	-11	-2	-1	-6	0	5
O=C(CCC1CCCN(C2C3CC4CC(C3)CC2C4)C1)NCc1ccc(F)c(F)c1 (stereo not drawn)	-11	4	-5	43*	-1	-18
CCN1CCN(c2ccc(N3CCN(S(=O)(=O)c4cc([N+](=O)[O-])ccc4C)CC3)nn2)CC1	-23	-9	-8	40*	2	-26
CCOC(=O)N1CCC(NC(=O)c2cc(S(=O)(=O)N(CC)CC)ccc2F)CC1	nt	0	-5	-16	nt	0
COC(=O)c1cc(Br)cn1S(=O)(=O)c1ccccc1	-18	-2	-7	-13	5	11
CC(=O)OCCn1c(C)[n+](CCOC(C)=O)c2cc(Cl)c(Cl)cc21	24	-2	-10	4	6	-4
Cc1cccc(Cn2c(N3CCCCC3C)nc3c2c(=O)[nH]c(=O)n3C)c1 (stereo not drawn)	-20	3	-10	32*	-3	-28
CN(CC(=O)Nc1cccc(F)c1)C(=O)CCCNC(=O)c1ccc(Cl)cc1	-22	-4	-2	-12	7	12
